Reference: BindingDB's records for doi:10.1021/acs.jnatprod.6b00141 (University of Eastern Piedmont, 2016)

How the values were obtained:
[1] = target: Signal transducer and activator of transcription 3 (Homo sapiens, UniProt P40763); assay: Inhibition of IFNgamma-induced STAT3 activation in human HeLa cells expressing STAT3 (unknown origin) preincubated for 15 mins followed by IFN-gamma addition measured after 6 hrs by luciferase reporter gene assay
Outline: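 HeLa-STAT3-Luc reporter cells in DMEM with 10% heat-inactivated FBS. Compounds added 15 min before IFNγ (20 IU). Stimulated 6 h. Cells washed in PBS and lysed 15 min at room temperature in Tris-phosphate pH 7.8 lysis buffer. Luciferase read in centrifuged lysate supernatant. IC50 calculated.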

[2] = target: Transcription factor p65 (Human, UniProt Q04206); assay: Inhibition of NFkappaB p65 activation (unknown origin) expressed in human HeLa cells assessed as inhibition of TNFalpha-induced NFkappaB p65 nuclear accumulation pretreated with cells followed by TNFalpha addition by DAPI staining based microscopic analysis
Sequence of Transcription factor p65 (Q04206 whole entry): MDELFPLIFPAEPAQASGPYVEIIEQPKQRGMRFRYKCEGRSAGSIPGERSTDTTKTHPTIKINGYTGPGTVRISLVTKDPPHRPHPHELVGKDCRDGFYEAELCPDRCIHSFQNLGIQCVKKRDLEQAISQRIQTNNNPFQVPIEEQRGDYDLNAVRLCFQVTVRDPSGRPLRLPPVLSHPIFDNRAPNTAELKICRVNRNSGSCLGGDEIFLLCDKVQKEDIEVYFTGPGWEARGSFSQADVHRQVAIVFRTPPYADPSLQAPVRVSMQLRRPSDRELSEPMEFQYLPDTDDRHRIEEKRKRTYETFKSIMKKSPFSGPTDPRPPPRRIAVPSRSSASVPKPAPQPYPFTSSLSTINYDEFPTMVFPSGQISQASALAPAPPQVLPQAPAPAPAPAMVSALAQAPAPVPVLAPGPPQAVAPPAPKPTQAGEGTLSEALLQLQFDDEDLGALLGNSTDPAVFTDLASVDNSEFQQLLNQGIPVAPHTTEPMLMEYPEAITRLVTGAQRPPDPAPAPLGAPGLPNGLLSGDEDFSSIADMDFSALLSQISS

Sequence of Signal transducer and activator of transcription 3 (P40763 whole entry): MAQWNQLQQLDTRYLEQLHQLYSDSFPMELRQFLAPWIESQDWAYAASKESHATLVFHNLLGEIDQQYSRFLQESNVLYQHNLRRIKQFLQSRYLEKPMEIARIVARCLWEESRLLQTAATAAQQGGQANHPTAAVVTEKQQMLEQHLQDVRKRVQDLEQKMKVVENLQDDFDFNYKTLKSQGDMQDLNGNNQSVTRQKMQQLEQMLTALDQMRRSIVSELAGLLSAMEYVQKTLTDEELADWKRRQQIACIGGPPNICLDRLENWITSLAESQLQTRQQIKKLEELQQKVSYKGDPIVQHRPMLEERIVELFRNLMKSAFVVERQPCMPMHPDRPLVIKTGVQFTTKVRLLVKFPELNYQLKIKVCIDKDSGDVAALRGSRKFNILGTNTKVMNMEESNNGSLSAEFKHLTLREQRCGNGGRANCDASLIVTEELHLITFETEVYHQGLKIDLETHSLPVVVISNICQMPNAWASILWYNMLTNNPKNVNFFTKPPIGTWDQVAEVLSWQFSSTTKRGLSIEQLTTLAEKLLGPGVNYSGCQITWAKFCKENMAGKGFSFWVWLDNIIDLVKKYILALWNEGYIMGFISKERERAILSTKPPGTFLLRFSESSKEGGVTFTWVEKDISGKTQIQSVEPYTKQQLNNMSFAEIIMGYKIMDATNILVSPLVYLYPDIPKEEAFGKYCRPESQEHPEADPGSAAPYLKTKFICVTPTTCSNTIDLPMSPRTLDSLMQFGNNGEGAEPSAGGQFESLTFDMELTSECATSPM

Structure (SMILES)	IC50 [1]	IC50 [2]
CC(=O)O[C@H]1CC/C(C)=C/CC/C(C)=C/C[C@]2(C(C)C)CC[C@@]1(C)O2	> 50 µM	> 100 µM
C/C1=C\CC/C(C)=C/C[C@](O)(C(C)C)CC/C(C)=C/CC1	> 50 µM	
CC1=C2CC/C(C)=C/CC[C@]3(C)O[C@@H]3CC/C(C)=C/[C@@H]2OC1=O	> 50 µM	
C/C1=C\C[C@]2(C(C)C)CC[C@@](C)(O2)[C@H](O)CC/C(C)=C/CC1	> 50 µM	
C/C1=C\CC[C@]2(C)O[C@@H]2C[C@]2(C(C)C)CC[C@@](C)(O2)[C@@H](O)CC1	> 50 µM	
CC(=O)O[C@H]1CC/C(C)=C/CC[C@]2(C)O[C@@H]2C[C@]2(C(C)C)CC[C@@]1(C)O2	> 50 µM	
CC(=O)O[C@H]1CC[C@@]2(C)O[C@H]2CC/C(C)=C/C[C@]2(C(C)C)CC[C@@]1(C)O2	> 50 µM	
C/C1=C\C[C@]2(C(C)C)CC[C@@](C)(O2)[C@@H](OC(=O)Cc2ccccc2)CC/C(C)=C/CC1	> 50 µM	
C/C1=C\C[C@]2(C(C)C)CC[C@@](C)(O2)[C@@H](O)CC/C(C)=C/CC1 [Incensole]	15.8 µM	
